Among the data in the RNAGym collection of RNA variant scans (doi:10.1126/science.aae0568) are yeast fitness values, retold here.

This sample holds only a part of the variants without activity.

To fix the notation:
B1: tRNA (parent)
chain: GUUCCGUUGGCGUAAUGGUAACGCGUCUCCCUCCUAAGGAGAAGACUGCGGGUUCGAGUCCCGUACGGAACG

This data set covers variants of B1. The data set is described as follows: yeast fitness relative to wild type (ratio to wild type); higher = fitter; tRNA-Arg(CCU), competitive growth, 37 C, YPD. The procedure, abridged: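 Start and end populations of a pooled competition were compared by 100-nucleotide paired-end sequencing of gene amplicons. The Saccharomyces cerevisiae strains carried tRNA-Arg(CCU) gene variants at the native genomic locus, synthesised with a 3% per-site mutation rate at 69 sites, and competed in YPD at 37°C for 24 hours in six parallel replicates. Darwinian fitness relative to wild type was based on the change in genotype frequencies. Genotypes required ≥ 100 starting reads, and estimates < 0.5 were set to 0.5.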
For the variant GUUCCGUUGGCGUCAUGGUCACGCGUCUCACUCGUAAGGAGAAGACUGCGGGUUCGAGUCCCGUAAGGAACG [A14C A20C C30A C34G C66A], the yeast fitness was at most 0.5.

In the case of GUUCCGUUGGCGUCAUGGUAGUGCGUCUCCCUCCUAAGGAGAAGACAGCGGGUUCAAGUCCCGUACGGAACG [A14C A21G C22U U47A G56A], the yeast fitness was 0.622.

Take GUUCCGUUGGCGUCAUGGUAACGCGUCUCCCUCCUAAGGCGAAGACUGCGGGUUCGAGUCCCGUACGGAACG [A14C A40C]: the yeast fitness turned out to be 0.6.

GUUCCGUUGGCGUCAUGGUCACGCGUCUCCCCCCUAAGGAGAAGACUGCGGGUUCGAGUCCCGUACGGAACG [A14C A20C U32C]: the yeast fitness was at most 0.5.

Turning to GUUCCGUUGGCGUCAUGGUAACGCGUCUCCCUCCUAAGGGGAAGACUGCGGGUUCGGGUCCCGUACGGAACG [A14C A40G A57G], the yeast fitness stood at 0.539.

As to GUUCCGUUGGCGUCCUGGUAACGCGUUUACCUCGUAAGGAGAAGACUGCCGGUUCGAGUCCCGUACGGAACG [A14C A15C C27U C29A C34G G50C], the yeast fitness was found to be 0.597.

In the case of GUUCCGUUGGCGUCAUGGUAACGCGUCUCCCUCCUAAGGUGAAGACUGCGGGUUCCAGUCCCGUACUGAACG [A14C A40U G56C G67U], the yeast fitness is at most 0.5.

GUUCCGUUGGCGUCAUGGUUACGCGUGUCCCUCCUAAGGAGAAGACUGCGGGUUCGAGCCACGUACGGAACG [A14C A20U C27G U59C C61A]: the yeast fitness is at most 0.5.

Consider GUUCCGUUGGCGUCAUGGUACCGCGUCUGCCUCCUAAGGAGAAGACUGCGGGUUCGAGUCCCGUACGGAACG [A14C A21C C29G], for which the yeast fitness is at most 0.5.

For GUUCCGUUGGCGUCUAGGUAACGCGUCUCCCUCCUAAGGAGAAAACUGCGGGUUCGUGUCCCGUACGGAACG [A14C A15U U16A G44A A57U], the yeast fitness was at most 0.5.

For GUUCCGUUGGCGUCAUGGUUACGCGUCUCCUUCCUAACGAGAAGACUGCGGGUUCGAGUCCCGUACGGAACG [A14C A20U C31U G38C], the yeast fitness is at most 0.5.

Take GUUCCGUUGGCGUCAUGGUAACGCGUCUCCCUCCUUAGGAGAAGACUGCGGGUUCGAGUCCCGUACGGAACG [A14C A36U]: the yeast fitness was 0.591.

As to GUUCCGUUGGCGUCAUGGUAACGCGUCUCCCUCCUGAGGAGAAGACUGCGGGUUCGAGUCCCGUACGGAACG [A14C A36G], the yeast fitness is 0.644.

GUUCCGUUGGCGUCAUGGUAACGCGUCUCCCUCCUCAGGAGAAGACUGCGGGUUCGAGUCCCGUACGGAACG [A14C A36C]: the yeast fitness turned out to be 0.564.

Turning to GUUCCGUUGGCGUCUUGGUAACGCGUCUCCCUACUAGGGAGAAGACUGCGGGUUCGAGUCCCGUACGGAACG [A14C A15U C33A A37G], the yeast fitness turned out to be 0.596.

As to GUUCCGUUGGCGUCAUGGUAACGCGUCUCCCUCCUAAGGAGGAGACUGCGGGUUCGAGUCCCGUACGGAACG [A14C A42G], the yeast fitness came out at 0.595.

With GUUCCGUUGGCGUCAUGGUAACGCGUCUCCCUCCUAAGGAGUAGACUGCGGGUUCGAGUCCCGUACGGAACG [A14C A42U], the yeast fitness was determined as 0.524.

On to GUUCCGUUGGCGUCAUGGUUACGCGUGUCCCUCCUAAGGAGAAGACUGCGGGCUCGAGUCCCGUACGGAACG [A14C A20U C27G U53C], for which the yeast fitness is at most 0.5.

As for GUUCCGUUGGCGUCAUGGUAGCGCGUCUACCUCUUAAGGAGAAGACUGCGGGUUCGAGUCCCGUACGGAACG [A14C A21G C29A C34U], the yeast fitness is 0.612.

Turning to GUUCCGUUGGCGUCUUGGUAACGCGUCUCCCUCCUAAGGCGAAGACUACGGGUUCGAGUCCCGUACGGAACG [A14C A15U A40C G48A], the yeast fitness is at most 0.5.

Regarding GUUCCGUUGGCGUCAUGGUAUUGCGUCUCCCUCCUAGGGAGAAACAUGCGGGUUUGAGGCCCGUACGGAACG [A14C A21U C22U A37G G44A A45C C46A C55U U59G], the yeast fitness was found to be 0.608.

Take GUUCCGUUGGCGUCAUGGUUACGCGUCUCCCUCCUAAGGAGAAGACUGCGGGUUCGAGUCCCGUAAGGAACG [A14C A20U C66A]: the yeast fitness was at most 0.5.

For the variant GUUCCGUUGGCGUCAUGGUAACGCGUCUCCCUCCUAGGGAGAAGACUGGGGGUUCGAGUCCCGUACGGAACG [A14C A37G C49G], the yeast fitness is at most 0.5.

For the variant GUUCCGUUGGCGUCGUGGUAACGCGUCUCCCUCCUAAGGAGAAGAGUGCGGGUUCGAGUCCCGUACGGGACG [A14C A15G C46G A69G], the yeast fitness was at most 0.5.

As for GUUCCGUUGGCGUCAUGGUUACGCGUCUCAAUCCUAAGGAGAAGACUGCGGAUUCGAGUCCCGUACGUAACG [A14C A20U C30A C31A G52A G68U], the yeast fitness was determined as 0.551.

Regarding GUUCCGUUGGCGUCAUGGUAACGCGUCUCCCUCCUCAGGAGAAGACUGCGGGUUCGAGUCCCGUACGGUACG [A14C A36C A69U], the yeast fitness came to 0.905.

As to GUUCCGUUGGCGUCAUGGUAACGCGUCUCCCUCCUAAGGGGUAGACUGCGGGUUCGAGUCCCGUACGGAACG [A14C A40G A42U], the yeast fitness is at most 0.5.

For the variant GUUCCGUUGGCGUCAUGGUACCGCGUCUCCCUCCUAAGAAGAAGACUGGGGGUUCGAGUCCCGUACGGAACG [A14C A21C G39A C49G], the yeast fitness is at most 0.5.

On to GUUCCGUUGGCGUCAUGGUCACGCGUCUCCCUGCUAAGGAGAAGACUGCGGGUUCGAGUCCCGUCUGGAACG [A14C A20C C33G A65C C66U], for which the yeast fitness came to 0.758.

In the case of GUUCCGUUGGCGUCGUGGUAACGCGUCUCCCUCCUAAGGAGGAGACUGCGGGUUCGAGUCCCGUACGGAUCG [A14C A15G A42G A70U], the yeast fitness was found to be 0.569.

As for GUUCCGUUGGCGUCAUGGUGAUGCGUCUCUCUCCUAAGGAGAAGACUGCGGGUUCGAGUCCCGUACGGAACG [A14C A20G C22U C30U], the yeast fitness is at most 0.5.

Turning to GUUCCGUUGGCGUCAUGGUCACGCGUCUCCCUCCUAAGGAGGAAACUGCGGGUUCGAGUCCCGUACGGAACG [A14C A20C A42G G44A], the yeast fitness is 0.633.

As to GUUCCGUUGGCGUCAUGGUUACGCGUCUCCCUUCUAAGGAGAAGACUGCGGGUUCGAGUCCCGUACGGAACG [A14C A20U C33U], the yeast fitness was at most 0.5.

In the case of GUUCCGUUGGCGUCAUGGUAACGCGUCUCCCUCCUAAGGAGGAGACUGCGGGUUCGAGUCCCGUACGCAACG [A14C A42G G68C], the yeast fitness is at most 0.5.

As for GUUCCGUUGGCGUCGUGGUAACCCGUCUCCCUCCUAAGGAGAAGACUGCGGGUUCGCGUCCCGUACGGAACG [A14C A15G G23C A57C], the yeast fitness was at most 0.5.

For GUUCCGUUGGCGUCAUGGUAGCGCAUCUCCCUUCUAAGGAGAAGACUGCGGGUUCGAGUCACGUACGGUACG [A14C A21G G25A C33U C61A A69U], the yeast fitness is at most 0.5.

As for GUUCCGUUGGCGUCAUGGUACCGUGUCUCCCUCCUUAGGAGAUGACUGCGGGUUCGAGUCCCGUCUGGAACG [A14C A21C C24U A36U A43U A65C C66U], the yeast fitness was at most 0.5.

In the case of GUUCCGUUGGCGUCUUGGUAACGCGUCUCUCUCGUAAGGAGAAGACUGCGGGUUCGAGUCACGAACGGUACG [A14C A15U C30U C34G C61A U64A A69U], the yeast fitness was at most 0.5.
